Test results taken from ChEMBL document CHEMBL4382192, “Discovery of a potent dual ALK and EGFR T790M inhibitor” (Eur J Med Chem, 2017).

Key:
[1] = target: Phosphatidylinositol 4,5-bisphosphate 3-kinase catalytic subunit gamma isoform (Homo sapiens) (UniProt P48736); test: Binding affinity to wild-type human partial length PIK3CG (S144 to A1102 residues) expressed in mammalian expression system assessed as residual binding level at 1 uM by Kinomescan method relative to control
[2] = target: TGF-beta receptor type-2 (Homo sapiens) (UniProt P37173); test: Binding affinity to wild-type human partial length TGFBR2 (I218 to K567 residues) expressed in bacterial expression system assessed as residual binding level at 1 uM by Kinomescan method relative to control
[3] = target: Mitogen-activated protein kinase kinase kinase 19 (Homo sapiens) (UniProt Q56UN5); test: Binding affinity to wild-type human partial length YSK4 (T1019 to H1328 residues) expressed in mammalian expression system assessed as residual binding level at 1 uM by Kinomescan method relative to control
[4] = target: Serine/threonine-protein kinase ULK2 (Homo sapiens) (UniProt Q8IYT8); test: Binding affinity to wild-type human partial length ULK2 (M1 to S301 residues) expressed in mammalian expression system assessed as residual binding level at 1 uM by Kinomescan method relative to control
[5] = target: Serine/threonine-protein kinase NLK (Homo sapiens) (UniProt Q9UBE8); test: Binding affinity to wild-type human full length NLK (M13 to E527 residues) expressed in bacterial expression system assessed as residual binding level at 1 uM by Kinomescan method relative to control
Outline: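 Single-point kinome-wide KINOMEscan binding panel, test compound at 1 μM, run by the provider's standard protocol.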

[6] = target: Activin receptor type-1-like (Homo sapiens) (UniProt P37023); test: Binding affinity to wild-type human ACVRL1 (L164 to Q503 residues) expressed in bacterial expression system assessed as residual binding level at 1 uM by Kinomescan method relative to control
[7] = target: Microtubule-associated serine/threonine-protein kinase 1 (Homo sapiens) (UniProt Q9Y2H9); test: Binding affinity to wild-type human partial length MAST1 (S346 to V730 residues) expressed in mammalian expression system assessed as residual binding level at 1 uM by Kinomescan method relative to control
[8] = target: Serine/threonine-protein kinase D2 (Homo sapiens) (UniProt Q9BZL6); test: Binding affinity to wild-type human partial length PRKD2 (A519 to E838 residues) expressed in bacterial expression system assessed as residual binding level at 1 uM by Kinomescan method relative to control
[9] = target: Membrane-associated tyrosine- and threonine-specific cdc2-inhibitory kinase (Homo sapiens) (UniProt Q99640); test: Binding affinity to wild-type human partial length PKMYT1 (A88 to G366 residues) expressed in bacterial expression system assessed as residual binding level at 1 uM by Kinomescan method relative to control
[10] = target: Mitogen-activated protein kinase kinase kinase 2 (Homo sapiens) (UniProt Q9Y2U5); test: Binding affinity to wild-type human partial length MAP3K2 (S315 to H619 residues) expressed in mammalian expression system assessed as residual binding level at 1 uM by Kinomescan method relative to control
[11] = target: Serine/threonine-protein kinase/endoribonuclease IRE1 (Homo sapiens) (UniProt O75460); test: Binding affinity to wild-type human partial length ERN1 (S551 to E852 residues) expressed in mammalian expression system assessed as residual binding level at 1 uM by Kinomescan method relative to control
[12] = target: STE20-like serine/threonine-protein kinase (Homo sapiens, UniProt Q9H2G2); test: Binding affinity to wild-type human partial length SLK (S14 to A307 residues) expressed in bacterial expression system assessed as residual binding level at 1 uM by Kinomescan method relative to control
[13] = target: Receptor-type tyrosine-protein kinase FLT3 (Homo sapiens) (UniProt P36888); test: Binding affinity to wild-type human partial length FLT3 (V592 to Y969 residues) expressed in bacterial expression system assessed as residual binding level at 1 uM by Kinomescan method relative to control
[14] = system: Phosphatidylinositol 4,5-bisphosphate 3-kinase catalytic subunit alpha isoform (Homo sapiens), P42336 [E542K]; test: Binding affinity to human partial length PIK3CA E542K mutant (R108 to N1068 residues) expressed in mammalian expression system assessed as residual binding level at 1 uM by Kinomescan method relative to control
[15] = target: Phosphatidylinositol 5-phosphate 4-kinase type-2 gamma (Homo sapiens) (UniProt Q8TBX8); test: Binding affinity to wild-type human partial length PIP5K2C (M1 to A421 residues) expressed in mammalian expression system assessed as residual binding level at 1 uM by Kinomescan method relative to control
[16] = system: Receptor-type tyrosine-protein kinase FLT3 (Homo sapiens), P36888 [R834Q]; test: Binding affinity to human partial length FLT3 R834Q mutant (V592 to Y969 residues) expressed in mammalian expression system assessed as residual binding level at 1 uM by Kinomescan method relative to control
Outline: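 Kinome-wide selectivity panel run by the KINOMEscan method, with the test compound at a single concentration of 1 μM. Wild-type and mutant kinases were profiled in the same screen.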

[17] = target: Dual specificity protein kinase CLK1 (Homo sapiens) (UniProt P49759); test: Binding affinity to wild-type human full length CLK1 (M1 to I484 residues) expressed in bacterial expression system assessed as residual binding level at 1 uM by Kinomescan method relative to control
[18] = target: AP2-associated protein kinase 1 (Homo sapiens) (UniProt Q2M2I8); test: Binding affinity to human wild-type AAK1 (G25 to L333 residues) expressed in bacterial expression system assessed as residual binding level at 1 uM by Kinomescan method relative to control
[19] = target: Tyrosine-protein kinase JAK3 (Homo sapiens) (UniProt P52333); test: Binding affinity to wild-type human partial length JAK3 JH1 catalytic domain (I781 to S1124 residues) expressed in mammalian expression system assessed as residual binding level at 1 uM by Kinomescan method relative to control
[20] = target: Receptor tyrosine-protein kinase erbB-2 (Homo sapiens, UniProt P04626); test: Inhibition of recombinant His-tagged human ErbB2 cytoplasmic domain expressed in baculovirus expression system by Z-LYTE assay
[21] = target: Calcium/calmodulin-dependent protein kinase type II subunit alpha (Homo sapiens) (UniProt Q9UQM7); test: Binding affinity to wild-type human partial length CAMK2A (M1 to K328 residues) expressed in bacterial expression system assessed as residual binding level at 1 uM by Kinomescan method relative to control
[22] = target: Tyrosine-protein kinase ZAP-70 (Homo sapiens) (UniProt P43403); test: Binding affinity to wild-type human partial length ZAP70 (D20 to G299 residues) expressed in mammalian expression system assessed as residual binding level at 1 uM by Kinomescan method relative to control
[23] = system: Phosphatidylinositol 4,5-bisphosphate 3-kinase catalytic subunit alpha isoform (Homo sapiens), P42336 [C420R]; test: Binding affinity to human partial length PIK3CA C420R mutant (R108 to N1068 residues) expressed in mammalian expression system assessed as residual binding level at 1 uM by Kinomescan method relative to control
Sequence of Phosphatidylinositol 4,5-bisphosphate 3-kinase catalytic subunit alpha isoform (Homo sapiens), P42336 [C420R] (P42336 whole entry C420R, the tested form may be a part, canonical isoform): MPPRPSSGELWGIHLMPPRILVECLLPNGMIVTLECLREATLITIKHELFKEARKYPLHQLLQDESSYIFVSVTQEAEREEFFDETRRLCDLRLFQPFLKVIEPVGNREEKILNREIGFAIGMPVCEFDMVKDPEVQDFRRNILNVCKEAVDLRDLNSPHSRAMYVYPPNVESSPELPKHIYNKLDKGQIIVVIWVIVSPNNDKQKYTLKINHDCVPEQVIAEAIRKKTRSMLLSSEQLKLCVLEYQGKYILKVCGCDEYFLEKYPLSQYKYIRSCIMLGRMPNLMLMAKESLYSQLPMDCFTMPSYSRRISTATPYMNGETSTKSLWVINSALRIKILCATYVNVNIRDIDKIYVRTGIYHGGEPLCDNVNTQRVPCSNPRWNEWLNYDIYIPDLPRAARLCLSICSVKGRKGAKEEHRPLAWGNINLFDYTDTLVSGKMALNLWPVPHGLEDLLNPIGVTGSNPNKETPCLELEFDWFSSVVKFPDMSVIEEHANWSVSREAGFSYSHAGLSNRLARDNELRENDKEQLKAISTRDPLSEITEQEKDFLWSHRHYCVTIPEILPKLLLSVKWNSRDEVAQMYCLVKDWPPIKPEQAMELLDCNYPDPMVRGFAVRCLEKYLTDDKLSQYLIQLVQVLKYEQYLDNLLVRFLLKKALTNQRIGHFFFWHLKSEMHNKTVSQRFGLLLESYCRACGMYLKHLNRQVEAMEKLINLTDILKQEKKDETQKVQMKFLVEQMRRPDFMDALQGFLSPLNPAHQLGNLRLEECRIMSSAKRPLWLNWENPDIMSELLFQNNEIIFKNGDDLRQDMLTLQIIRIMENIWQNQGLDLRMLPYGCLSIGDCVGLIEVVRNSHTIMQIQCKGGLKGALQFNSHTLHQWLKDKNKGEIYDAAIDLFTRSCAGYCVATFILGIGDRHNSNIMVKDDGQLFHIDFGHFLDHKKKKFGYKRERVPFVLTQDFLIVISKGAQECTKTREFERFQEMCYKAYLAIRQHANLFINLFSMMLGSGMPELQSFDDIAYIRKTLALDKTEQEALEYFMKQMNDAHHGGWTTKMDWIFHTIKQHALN

Sequence of Phosphatidylinositol 4,5-bisphosphate 3-kinase catalytic subunit alpha isoform (Homo sapiens), P42336 [E542K] (P42336 whole entry E542K, the tested form may be a part, canonical isoform): as the sequence (P42336 whole entry C420R, the tested form may be a part, canonical isoform) above, with R420C, E542K counted along it
Sequence of STE20-like serine/threonine-protein kinase (Q9H2G2 whole entry, looked up, the tested form may be a part): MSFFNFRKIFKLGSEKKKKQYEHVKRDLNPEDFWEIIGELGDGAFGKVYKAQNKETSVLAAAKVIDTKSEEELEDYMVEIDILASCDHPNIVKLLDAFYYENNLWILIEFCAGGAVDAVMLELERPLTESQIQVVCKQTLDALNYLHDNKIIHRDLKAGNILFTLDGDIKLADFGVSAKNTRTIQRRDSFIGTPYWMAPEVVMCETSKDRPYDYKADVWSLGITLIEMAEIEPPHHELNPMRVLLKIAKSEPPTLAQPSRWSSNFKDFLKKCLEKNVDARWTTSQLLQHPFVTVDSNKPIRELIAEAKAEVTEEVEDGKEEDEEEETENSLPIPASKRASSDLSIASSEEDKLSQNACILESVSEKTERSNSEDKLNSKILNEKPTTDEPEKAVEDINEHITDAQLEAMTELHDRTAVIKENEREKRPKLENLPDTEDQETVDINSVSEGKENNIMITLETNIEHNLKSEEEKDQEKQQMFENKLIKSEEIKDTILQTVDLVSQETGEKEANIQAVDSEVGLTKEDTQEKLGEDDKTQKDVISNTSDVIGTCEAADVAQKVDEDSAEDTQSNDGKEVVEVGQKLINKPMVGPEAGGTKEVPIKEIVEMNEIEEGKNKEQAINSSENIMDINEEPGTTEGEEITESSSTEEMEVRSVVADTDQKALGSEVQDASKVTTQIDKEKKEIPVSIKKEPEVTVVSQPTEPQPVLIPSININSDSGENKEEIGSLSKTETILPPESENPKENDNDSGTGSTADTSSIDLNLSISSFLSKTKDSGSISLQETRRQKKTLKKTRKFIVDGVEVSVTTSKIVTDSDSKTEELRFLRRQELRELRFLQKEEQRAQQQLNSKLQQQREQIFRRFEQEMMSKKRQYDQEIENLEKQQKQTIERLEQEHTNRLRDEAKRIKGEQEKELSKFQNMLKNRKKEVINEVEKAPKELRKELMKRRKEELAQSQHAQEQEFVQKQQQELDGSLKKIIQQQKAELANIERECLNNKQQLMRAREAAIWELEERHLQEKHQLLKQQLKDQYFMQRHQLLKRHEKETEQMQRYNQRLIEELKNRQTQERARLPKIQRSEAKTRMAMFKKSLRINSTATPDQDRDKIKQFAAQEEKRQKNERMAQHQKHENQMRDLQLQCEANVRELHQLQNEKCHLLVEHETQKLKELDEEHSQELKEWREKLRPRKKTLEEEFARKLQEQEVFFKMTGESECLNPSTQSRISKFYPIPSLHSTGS
Sequence of Serine/threonine-protein kinase NLK (Homo sapiens) (Q9UBE8 whole entry, the tested form may be a part): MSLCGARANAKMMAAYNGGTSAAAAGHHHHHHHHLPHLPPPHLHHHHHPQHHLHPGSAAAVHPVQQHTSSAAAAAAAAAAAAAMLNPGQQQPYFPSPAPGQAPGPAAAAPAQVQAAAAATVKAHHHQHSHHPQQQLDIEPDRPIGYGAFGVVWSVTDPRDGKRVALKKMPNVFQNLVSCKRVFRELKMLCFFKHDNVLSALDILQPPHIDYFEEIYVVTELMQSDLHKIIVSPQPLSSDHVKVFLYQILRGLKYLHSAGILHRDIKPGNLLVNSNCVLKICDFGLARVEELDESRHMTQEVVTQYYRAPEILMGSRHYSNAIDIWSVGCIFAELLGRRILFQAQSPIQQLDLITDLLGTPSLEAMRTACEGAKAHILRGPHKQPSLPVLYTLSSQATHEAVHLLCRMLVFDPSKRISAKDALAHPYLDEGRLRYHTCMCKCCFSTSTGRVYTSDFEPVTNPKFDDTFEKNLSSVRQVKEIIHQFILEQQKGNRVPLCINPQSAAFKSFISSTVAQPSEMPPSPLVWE
Sequence of Calcium/calmodulin-dependent protein kinase type II subunit alpha (Homo sapiens) (Q9UQM7 whole entry, the tested form may be a part): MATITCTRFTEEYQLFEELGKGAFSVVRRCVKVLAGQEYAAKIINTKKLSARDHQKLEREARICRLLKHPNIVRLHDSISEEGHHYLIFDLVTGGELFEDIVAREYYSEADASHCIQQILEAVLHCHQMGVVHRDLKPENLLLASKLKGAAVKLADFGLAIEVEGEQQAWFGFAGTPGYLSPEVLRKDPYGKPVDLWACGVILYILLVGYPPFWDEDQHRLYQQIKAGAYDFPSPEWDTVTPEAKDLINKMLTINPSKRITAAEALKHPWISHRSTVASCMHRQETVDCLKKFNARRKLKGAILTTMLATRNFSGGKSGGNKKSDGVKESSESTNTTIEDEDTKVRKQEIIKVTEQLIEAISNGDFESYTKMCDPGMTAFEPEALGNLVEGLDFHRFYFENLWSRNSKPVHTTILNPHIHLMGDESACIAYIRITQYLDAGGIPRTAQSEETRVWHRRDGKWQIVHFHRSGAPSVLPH
Sequence of TGF-beta receptor type-2 (Homo sapiens) (P37173 whole entry, the tested form may be a part): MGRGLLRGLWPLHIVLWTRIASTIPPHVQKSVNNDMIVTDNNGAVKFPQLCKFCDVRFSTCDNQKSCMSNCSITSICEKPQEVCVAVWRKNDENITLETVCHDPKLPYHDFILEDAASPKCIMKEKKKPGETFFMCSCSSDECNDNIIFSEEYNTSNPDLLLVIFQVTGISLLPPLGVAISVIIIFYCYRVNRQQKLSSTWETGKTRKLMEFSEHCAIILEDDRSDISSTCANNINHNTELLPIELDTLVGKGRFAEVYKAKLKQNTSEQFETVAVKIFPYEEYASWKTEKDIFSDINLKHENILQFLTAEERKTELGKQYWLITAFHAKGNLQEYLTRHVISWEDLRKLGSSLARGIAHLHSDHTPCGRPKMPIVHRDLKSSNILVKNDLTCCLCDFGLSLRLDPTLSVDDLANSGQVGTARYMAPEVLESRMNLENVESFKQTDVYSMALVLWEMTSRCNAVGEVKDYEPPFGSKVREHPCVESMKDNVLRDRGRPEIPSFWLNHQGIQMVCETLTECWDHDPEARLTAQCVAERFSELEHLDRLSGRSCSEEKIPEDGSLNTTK

C=CC(=O)Nc1cc(Nc2ncc(Cl)c(Nc3ccccc3S(=O)(=O)C(C)C)n2)c(OC)cc1N(C)CCN(C)C
Activity [1]: 98% | Activity [2]: 82% | Activity [3]: 14% | Activity [4]: 4.3% | Activity [5]: 55% | Activity [6]: 30% | Activity [7]: 3.2% | Activity [8]: 3.1% | Activity [9]: 80% | Activity [10]: 32% | Activity [11]: 39% | Activity [12]: 0% | Activity [13]: 3.1% | Activity [14]: 72% | Activity [15]: 90% | Activity [16]: 26% | Activity [17]: 6.9% | Activity [18]: 72% | Activity [19]: 0% | IC50 [20]: 37 nM | Activity [21]: 18% | Activity [22]: 77% | Activity [23]: 87%
